High-throughput results deposited in PubChem BioAssay by The Scripps Research Institute Molecular Screening Center.
Only some compounds are listed: those with a hit (about 1.6% of all), similar ones and a draw of the others.
IMP-1 inh-1: blocks Pseudomonas aeruginosa IMP-1 metallo-beta-lactamase; purified IMP-1, nitrocefin hydrolysis, epi-absorbance fluorescence; AID 1556; actives 0.45% (n = 290,000); inhibition, % at 5.6 µM;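 active means inhibition above the mean plus 3 SD of all compounds in the same screening run, cut at about 4.5% in these data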
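assay system = purified recombinant IMP-1 metallo-beta-lactamase enzyme | schedule = 15 min preincubation plus 25 min reaction at 25 °C | signal = Epi-absorbance fluorescence, 480 nm excitation, 530 nm emission | read-out basis = percent inhibition from optical density relative to buffer-blank wells | controls = IMP-1 with DMSO as 0%, enzyme-free DMSO as 100%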
VIM-2 inh: inhibitors of Pseudomonas aeruginosa VIM-2 metallo-beta-lactamase | purified VIM-2, nitrocefin hydrolysis, epi-absorbance fluorescence | inhibition, % at 5.6 µM | actives 0.89% (n = 290,000);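 active means inhibition above the mean of all tested compounds plus 3 SD, cutoff set per screening run, cut at about 7.5% in these data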;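 further: red hydrolysis product quenches plate fluorescence so inhibitors raise well fluorescence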
FID counter: fluorescent intercalator displacement, NS3 helicase counter-screen; DNA fluorescent intercalator displacement, fluorescence; inhibition, % at 7.9 µM; actives 0.17% (n = 290,000); in the data active means inhibition above about 37%;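 further: higher means more ethidium bromide displaced from hairpin DNA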
HCV core dimer: HCV core protein dimerization inhibition; TR-FRET GST/Flag-core106 dimerization, 1536-well; inhibition, % at 5 µM; actives 0.33% (n = 300,000); AID 1899;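 active means inhibition above the mean of all tested compounds plus 3 SD, set per screening campaign, cut at about 45% in these data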
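Test system: GST/Flag-tagged HCV core106 proteins; Medium: KF-containing HEPES buffer, pH 7.45, DTT, CHAPS, BSA; Times: compound-protein-antibody incubation 4 h at 22.5 °C; Detection: TR-FRET 671 and 617 nm emission; Benchmarks: wells lacking GST-core106 and wells with excess unlabelled core106.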
IMP-1 inh-2: selectivity counter-screen for VIM-2 inhibitors: IMP-1 metallo-beta-lactamase inhibitors; shares compounds with VIM-2 inh; AID 1856; purified IMP-1, nitrocefin hydrolysis, epi-absorbance fluorescence; 1,300 tested, under 10 active; inhibition, % at 5.6 µM; call rule not given here
VIM-2 FRET ctr: inhibits VIM-2 in FRET assay to exclude epi-absorbance artifacts. shares compounds with VIM-2 inh. purified VIM-2, CCF2 FRET substrate hydrolysis. inhibition, % at 5.6 µM. actives 23% (n = 1,300);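 active means inhibition above the mean of all tested compounds plus 3 SD, cut at about 19% in these data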
TEM-1 counter: TEM-1 inhibition, counter-screen for VIM-2 inhibitors. shares compounds with VIM-2 inh. Purified TEM-1, nitrocefin hydrolysis, epi-absorbance fluorescence. inhibition, % at 5.6 µM. actives 3% (n = 1,300);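 active means inhibition above that campaign's mean inhibition plus 3 SD, cut at about 0.46% in these data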
Target sequence (P62593 whole entry, looked up): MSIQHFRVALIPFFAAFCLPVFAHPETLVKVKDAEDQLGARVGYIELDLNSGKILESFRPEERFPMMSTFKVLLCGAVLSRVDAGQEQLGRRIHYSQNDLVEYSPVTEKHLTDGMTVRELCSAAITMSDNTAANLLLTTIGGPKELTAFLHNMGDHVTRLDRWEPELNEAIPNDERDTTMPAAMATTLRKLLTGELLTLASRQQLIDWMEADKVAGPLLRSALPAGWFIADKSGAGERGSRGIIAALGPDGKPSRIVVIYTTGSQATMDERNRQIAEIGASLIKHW
VIM-2 inh conf: confirmation of P. aeruginosa VIM-2 metallo-beta-lactamase inhibitors. shares compounds with VIM-2 inh. purified VIM-2, nitrocefin hydrolysis, epi-absorbance. inhibition, % at 5.6 µM. actives 96% (n = 1,300). AID 2187;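 active means inhibition of the VIM-2 beta-lactamase enzyme above about 11% from the earlier first-round screen, limit read from the data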
Hits are given with their value; . = inactive; / = no result shown.

SMILES | IMP-1 inh-1 | VIM-2 inh | FID counter | HCV core dimer | IMP-1 inh-2 | VIM-2 FRET ctr | TEM-1 counter | VIM-2 inh conf
O=C(/C=N/O)Nc1ccccc1C(=O)O | . | . | . | . | / | / | / | /
COc1ccc(OC)c(Nc2c3c(nc4ccccc24)CCC3)c1 | . | 13 | . | . | . | . | . | 20
COc1ccc(CCNc2nc3ccccc3n3cnnc23)cc1OC | . | . | . | . | / | / | / | /
CCc1nnc2c(NCCc3ccc(OC)c(OC)c3)nc3ccccc3n12 | . | 14.7 | . | / | . | . | . | 20.6
CCOC(=O)c1c(C)n(-c2ccc(C)cc2)c2ccc(OCC(O)CN3CCN(C)CC3)cc12 (configuration not stated) | . | 15 | . | / | . | . | . | 26
CCN(CC)C(=O)CSc1nc2ccc(NC(=O)CSc3nnc(N)s3)cc2s1 | . | . | . | . | / | / | / | /
CCOC(=O)CSc1nc2cc(C(=O)N3CCC(C(N)=O)CC3)ccc2c(=O)n1-c1ccccc1 | . | . | . | . | / | / | / | /
CC1CN(Cc2c(O)ccc3c2oc(=O)c2ccccc23)CC(C)O1 (configuration not stated) | . | 14 | . | . | . | . | . | 29
CCN1CCN(c2ccc(NC(=O)c3cc(OC)c(OC)c(OC)c3)cc2)CC1 | . | 23.7 | . | . | . | . | . | 37.5
CCc1nnc(NC(=O)CCC(=O)N2CCN(Cc3ccc(F)cc3)CC2)s1 | . | . | . | . | / | / | / | /
CCc1cc(=O)oc2cc(OCC(=O)NCc3ccccn3)ccc12 | . | . | . | . | / | / | / | /
COCCNC(=O)c1cc2c(-c3ccccc3F)nn(C)c2s1 | . | . | . | . | / | / | / | /
NS(=O)(=O)c1ccc(CCNC(=O)C(=O)C2C(=O)Nc3ccccc32)cc1 (configuration not stated) | . | . | . | . | / | / | / | /
NS(=O)(=O)c1ccc(CCNC(=O)COc2ccc3c4c(c(=O)oc3c2)CCC4)cc1 | . | 19 | 88 | . | . | . | . | 28
CC(=NCCCn1ccnc1)c1c(C)[nH]n(-c2ccc([N+](=O)[O-])cc2)c1=O | . | 12.5 | . | . | . | . | . | 34.1
COC(=O)c1cc(N2C(=O)C3C(C2=O)C2(C)C=CC3(C)O2)ccc1Cl (configuration not stated) | . | . | . | . | / | / | / | /
O=C(C1CCC(Cn2c(=O)[nH]c3ccccc3c2=O)CC1)N1CCN(c2ccccc2)CC1 (configuration not stated) | . | . | . | . | / | / | / | /
Cc1c(C)c2c(OCC(=O)Nc3cccnc3)cc3c(c2oc1=O)CCC(C)(C)O3 | . | 42 | . | . | . | . | . | 52
Cc1cc(C)c2ccc3c(C)c(C)nc3c2[nH]1 | . | . | . | . | / | / | / | /
CC(C)(C)c1ccc(COc2ccsc2C(=O)O)cc1 | . | 20.5 | . | . | . | 47.6 | . | 28.5
Cc1n[nH]c(C)c1CCCCOc1ccc([N+](=O)[O-])cc1 | . | 20.2 | . | . | . | 46.9 | . | 29.7
CCCCn1c(-c2ccco2)n[nH]c1=S | . | 42.5 | . | . | . | 72.1 | . | 53.3
O=C(NC(=S)NCC1CCCO1)c1ccccc1Br (configuration not stated) | . | 28 | . | . | . | 52 | . | 36
Cc1noc(NC(=O)c2ccc(Cl)c(Cl)c2)c1Cl | . | . | . | . | / | / | / | /
S=c1[nH]nc(C2CC2)n1Cc1ccccc1 | . | 47 | . | . | . | 75 | . | 61
SMILES | IMP-1 inh-1 | VIM-2 inh | FID counter | HCV core dimer | IMP-1 inh-2 | VIM-2 FRET ctr | TEM-1 counter | VIM-2 inh conf
CCn1nc(C)cc1C(=O)N1CCc2c([nH]c3ccccc23)C1c1cc(F)ccc1F (configuration not stated) | . | . | . | . | / | / | / | /
COc1ccc(NC(=O)c2oc3ccccc3c2NC(=O)COc2ccccc2OC)c(OC)c1 | . | . | . | . | / | / | / | /
O=C(COc1cc2oc(=O)c3c(c2cc1Cl)CCC3)NCc1ccncc1 | . | 28 | . | . | . | . | . | 35
Cc1cc(NCCN2CCOCC2)n2nc(C)c(-c3ccccc3)c2n1 | . | . | . | . | / | / | / | /
Cc1cccc(C(=O)N2CCCC(c3nc(-c4ccc(F)cc4)no3)C2)c1 (configuration not stated) | . | . | . | / | / | / | / | /
O=c1cc(CSc2ccccn2)c2ccccc2[nH]1 | . | . | . | . | / | / | / | /
O=C(NCCCN1CCOCC1)c1nn2c(C(F)(F)F)cc(-c3ccco3)nc2c1Cl | . | 12 | . | . | . | . | . | 18
CCN1CCN(c2ccc(NC(=O)c3ccc(Cl)c(N4CCCC4=O)c3)cc2)CC1 | . | 25.9 | . | . | . | . | . | 42.3
CC1CCc2c(sc3ncn4c(SCC(=O)NCc5ccco5)nnc4c23)C1 (configuration not stated) | . | . | . | . | / | / | / | /
CCOC(=O)c1cnc(-n2nc(C)cc2C)nc1Nc1ccc(N(C)C)cc1 | . | 26 | . | . | . | . | . | 75
CCOC(=O)c1cnc2c(C(F)(F)F)cccc2c1NCCCN1CCOCC1 | . | 20 | . | . | . | . | . | 27
CCOC(=O)c1cnc2c(Cl)cccc2c1NCCN1CCOCC1 | . | . | . | . | / | / | / | /
CCCc1nnc2c(N(C)S(=O)(=O)c3ccc(C)cc3)nc3ccccc3n12 | . | . | . | . | / | / | / | /
CN(C)S(=O)(=O)c1ccc(C(=O)NCc2ccc3[nH]c4c(c3c2)CCCC4)cc1 | . | 14 | . | . | . | 28 | . | 25
CC(C)(C)c1ccc(C(=O)N2CCCCCC2=O)cc1 | . | . | . | . | / | / | / | /
CCCN1CCN(CCCNC(=O)CCCn2nc(C)c3sc4ccccc4c3c2=O)CC1 | . | . | . | . | / | / | / | /
CCc1cc(=O)oc2c3c(cc(OCC(=O)Nc4cccnc4)c12)OC(C)(C)CC3 | . | 67 | . | . | . | . | . | 78
O=C(N/N=C/c1ccccc1)C1CCCN1C(=O)c1cc([N+](=O)[O-])cc([N+](=O)[O-])c1 (configuration not stated) | . | . | . | / | / | / | / | /
CN(/N=C/c1cccc(Br)c1)C1=NS(=O)(=O)c2ccccc21 | . | 16 | . | / | . | . | . | 23
CCNc1nc(NCC)nc(Oc2ccc(N)cc2)n1 | . | . | . | . | / | / | / | /
CCN1CCN(c2ccc(S(=O)(=O)N3CCCCC3)cc2NC(=O)c2cccc(C)c2)CC1 | / | / | / | . | / | / | / | /
COc1ccccc1N1C(=O)c2cccc3c(C(=O)O)ccc(c23)C1=O | . | . | . | . | / | / | / | /
CC1CCCN(CCCNC(=O)c2cc3c(s2)-c2ccccc2OC3)C1 (configuration not stated) | . | . | . | . | / | / | / | /
CCOC(=O)c1c(C)n(C)c2ccc(OCC(O)CN3CCN(C)CC3)cc12 (configuration not stated) | . | 69 | . | . | . | . | . | 75
CCCCn1c(-c2sccc2C)n[nH]c1=S | . | 38.9 | . | . | . | 67.0 | . | 50.1
